Results as given in the EternaBench riboswitch data.

Tested on: MS2 coat protein
Test: apparent Kd, MS2 coat protein; higher = weaker binding; RNA-MaP array
Method in brief: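 Fluorescently labeled MS2 coat protein, from 1.5 nM to 3 μM, was incubated at room temperature with designed RNAs transcribed on an Illumina sequencing chip from sequenced DNA templates. Times ran from 0.8–1.5 h at the lowest concentrations to 10–20 min at the highest, in Tris-HCl pH 7.5 buffer with KCl, MgCl2, BSA, DTT, tRNA and Tween20, with or without input ligand. Each apparent Kd is the median of per-cluster binding-curve fits, and designs with fewer than 10 measured clusters were excluded.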

[1] = designed as: OFF switch for flavin mononucleotide, no ligand
[2] = ligand present: flavin mononucleotide, designed as: OFF switch for flavin mononucleotide
[3] = designed as: ON switch for flavin mononucleotide, no ligand
[4] = ligand present: flavin mononucleotide, designed as: ON switch for flavin mononucleotide
[5] = designed as: OFF switch for theophylline, no ligand
[6] = ligand present: theophylline, designed as: OFF switch for theophylline
[7] = designed as: ON switch for theophylline, no ligand
[8] = ligand present: theophylline, designed as: ON switch for theophylline

Sequence | apparent Kd [1] | apparent Kd [2] | apparent Kd [3] | apparent Kd [4] | also measured
AAAUGGAUCGAAGGAUAUCCCCAGACAUGAGGAUCACCCAUGUGAGGGUACAGUUAUUGUUAUCAGGAGAAGGUCGCAUUCAAA | 0.0103 µM | 0.0095 µM |  |  | 
AACAAAAGGAAGAAGGCAGUUAAACAUGAGGAUCACCCAUGUGGGACGCGGGAAAUCAACGAGACUGAGGAUAUUCAUUAAGAA | 0.00984 µM | 0.0209 µM |  |  | 
AACAAAUGGGAAGGAUAUCGUUACAUGAGGAUCACCCAUGUCUACCUUGGGAGCGGUAGCUAUGUCGAGAAGGUCCAUGCGCGA |  |  | 0.394 µM | 0.0841 µM | 
AACGGCUGCGCGUAGGAUAUGGCCCAUCCAACAUGAGGAUCACCCAUGUGCCACGAUGAGACUUCCCAGAAGGACGGUGCGAUGAG |  |  | 0.0184 µM | 0.0116 µM | 
AACUUUCCCUAGAAGGUCGUGUUACAACAUGAGGAUCACCCAUGUCGCCCUAGGGCUGCUGCCGCGAAGGAUAUAGGUCCGGAG |  |  | 0.00577 µM | 0.00532 µM | 
AAUAAACAGUAGAAGGCUGAUACCUACAAAAGUCGAAGACAUGAGGAUCACCCAUGUCAGUCAUCAGAGGAUAUACGUGAAUCG |  |  | 0.0123 µM | 0.00749 µM | 
AAUAUUAUGUCGGCCGCCACUUCCCACAAGAGGUGCCUGCACCCACAUGAGGAUCACCCAUGUCGAAGGACCGGGACGCUCAAUU |  |  |  |  | apparent Kd (designed as: ON switch for tryptophan, no ligand): 0.0168 µM; apparent Kd (ligand present: tryptophan, designed as: ON switch for tryptophan): 0.0156 µM
AAUUCCUGUAAGAAGGGCGAUAUACAUGAGGAUCACCCAUGUCGUUGGAUUGAAGAAAAUCAGACGCAGGAUAUUAUUGGGAAC |  |  | 0.0943 µM | 0.04 µM | 
ACAAUAAAUCAAGGAUAUGAACGAAGCAAGUGAUCAGAAGGUGAAAUAAACCCAUAAACUCCAACAUGAGGAUCACCCAUGUGA |  |  | 0.054 µM | 0.0355 µM | 
ACACGUGACAAGGAUACCAGCCUGGCUAGUUCAAACCCUCACAUGAGGAUCACCCAUGUAGGCCCUUGGCAGCCUAUAGUCUAAG |  |  |  |  | apparent Kd [5]: 0.0319 µM; apparent Kd [6]: 0.0839 µM
ACAUACUUGGGAGGAUAUAUGUUCGUACGCUCGAUAGAAGGCCCAGAAGUAUAAGACAUGAGGAUCACCCAUGUGGCAAGCGUU |  |  | 0.0114 µM | 0.00878 µM | 
ACAUGAGGAUCACCCAUGUCCUAAAAUGAGGCGAAUACGGCCAAGGAUAUUGGAACAACAGAAGUCAAGAAGGUGGCUAAAUUA |  |  | 0.0567 µM | 0.0283 µM | 
ACAUGAGGAUCACCCAUGUGUCUCCUUUCCAUUACGAUCUUUAGAAGGGUCCGCAAACACUCUGGACAGGAUAUAAAGUAUGGC | 0.0134 µM | 0.0122 µM |  |  | 
ACAUGAGGAUCACCCAUGUUGUCAUAGCAACUUUACAGGAGGAGAAGGCGAGGUUGGGCUGCCCUCGAGGAUAUCCGUAGAAAA |  |  | 0.0104 µM | 0.00645 µM | 
ACAUGAGGAUCACCCAUGUUUGGGCAAAGAUUGAUUGACACGAGAAGGGCCCGCGUACGUCGUAGGCAGGAUAUCGAGUACCGG | 0.0322 µM | 0.0311 µM |  |  | 
ACCCACAGAGGAUAUACAGCGAAACCUCAUAUUAAAUAUUCACAUGAGGAUCACCCAUGUAGAAGGCUGGAGAA | 0.0109 µM | 0.0388 µM |  |  | 
ACCCGACAUGAGGAUCACCCAUGUGGUUUCGGUCGAGGAUAUUCAAUCUGAAUUAUGUAGGAAGAAGGCGAUACCC |  |  | 0.173 µM | 0.078 µM | 
ACGGGUGACAAGAAGGGCUAGGUAACAUGCCGUAGACUAGAAUAACAUGAGGAUCACCCAUGUAAGCAGGAUAUUGUAUAAUAA |  |  | 0.156 µM | 0.0528 µM | 
ACGGUAGGCUAGAAGGCCCGGACUCGCCCAGAGGGAGGAUAUAGCAUUGGCGUACUACAUGGCACAUGAGGAUCACCCAUGUAA | 0.0354 µM | 0.0306 µM |  |  | 
ACGUAGUGCCGAGGAUAUGUAACAUGAGGAUCACCCAUGUUCUCUAACAGGUCGAUUUUAAGCACACAGAAGGCGGGUGUUGAU | 0.0114 µM | 0.0118 µM |  |  | 
ACGUGGGUAACCAAGGAUAUAUUUACACCCACAUGAGGAUCACCCAUGUUCUUGCAGGCAUAUAAAUAGAAGGUGGAAACGCAGUG |  |  | 0.379 µM | 0.129 µM | 
ACUAAACCACAGAAGGAACUGAGUGCGCAAAAGUAAGGAUAUGUAAACAAUAACAUGAGGAUCACCCAUGUGACAGUAAGUUUA |  |  | 0.00831 µM | 0.0072 µM | 
ACUAGGGACCUGACAUGAGGAUCACCCAUGUUCUCGGAUCACAAGGAUAUCCGCACGUACCUGUGGGAGAAGGUGUCGUCCCAC |  |  | 0.026 µM | 0.0218 µM | 
ACUCCGUCGUAGAAGGGAAAAUGCUUGGCGUCUCUCGGGUACAUGAGGAUCACCCAUGUUACGGUUCAGGAUAUACAGACUGCU | 0.0105 µM | 0.0106 µM |  |  | 
AGAACCAUAGUAGGAUAUGAGACGUUAUUGGUAACAGAAGGACUAGCUGUAACAUGAGGAUCACCCAUGUGGGCCGGACAGAGG |  |  | 0.0141 µM | 0.0115 µM | 
AGACCGGCUCAGGAUAUGUACAGGACAUACUCAACAGAAGGGAGUACAUGAGGAUCACCCAUGUCUGGGUAGAU | 0.488 µM | 0.371 µM |  |  | 
AGACGGUUACAGGAUAUGACUACUGCUAGAGCAUCAGAAGGGUAUACAUGAGGAUCACCCAUGUCUUCACGGCG | 0.0101 µM | 0.00962 µM |  |  | 

Sequence | apparent Kd [1] | apparent Kd [2] | apparent Kd [3] | apparent Kd [4] | also measured
AGAUCGCUGACCGCGGGAGAUGCGCAGGAUACCAGCCUAAUGUCCGGCCCUUGGCAGCCUGUAACAUGAGGAUCACCCAUGUGAA |  |  |  |  | apparent Kd [5]: 0.0171 µM; apparent Kd [6]: 0.031 µM
AGAUCUAACGCAGGAUAUAGUGCGGGAAAACCUAAACAUGAGGAUCACCCAUGUCUGCUACAAAGCUAGAAGGGCGUUCGGGAA |  |  | 0.0464 µM | 0.0238 µM | 
AGCAUGACAGCAGGAUAUGCGAACAGAAAUAGUGCAGAAGGGCUUUACACAUGAGGAUCACCCAUGUCCGCAAGGAUGCGUAUG |  |  | 0.0411 µM | 0.0194 µM | 
AGCGUGUAAGGAUAUCCAAUUGAUGGGAGCGGAUCUUCCCAGGAGAAGGUACAUGAGGAUCACCCAUGUGGCGC | 0.0372 µM | 0.035 µM |  |  | 
AGCGUGUAAGGAUAUUGAUCUCCACUUCUGUAGGUCGGUGACAAGAAGGUACAUGAGGAUCACCCAUGUCCAUG | 0.0198 µM | 0.0217 µM |  |  | 
AGGCCACAUGAGGAUCACCCAUGUAAGGAUAUUGGAGCAUGGAAACGCUGUGCGCAUGCAAGAAGGUACACGGA | 0.0247 µM | 0.0205 µM |  |  | 
AGGCCAUCCAAGAAGGCUUACAACAUGAGGAUCACCCAUGUCACGGAGAUGUAUAACAUCUACUAAGAGGAUAUUGGGAGAGCU |  |  | 0.241 µM | 0.0374 µM | 
AGGCUAUGUGAGAAGGCCGAAUGCCUAUAGUGCGGAGGAUAUCAAUCAACAUGAGGAUCACCCAUGUAGCAAAUCGUAGUUCUC |  |  | 0.0843 µM | 0.0601 µM | 
AUAAACCUAACAUGAGGAUCACCCAUGUCCUCCGUCGGUCGAAGAAGGAGUAAUGCUUAUUUUUACUAGGAUAUUCGUAAUCAC | 0.0902 µM | 0.216 µM |  |  | 
AUACAAGCAAUGGAGGAUAUCGCAGAAAUCACAUGAGGAUCACCCAUGUCUUACCGUAUGUCGAGCGAGAAGGCCACGGUGCGAGU |  |  | 0.0355 µM | 0.0173 µM | 
AUACCUAGUGAAGGAUAUCCAAAUAACUAUAGAGGAGAAGGACACAUUCUAACAUGAGGAUCACCCAUGUCCCGCCGUCUUACC |  |  | 0.0144 µM | 0.0119 µM | 
AUCUACGUGGGUGAUACCAGCUGGUUAGUACACAUGAGGAUCACCCAUGUGCAGGCAGGCAGCCCUUGGCAGCACCGCAGUGGCU |  |  |  |  | apparent Kd [7]: 0.12 µM; apparent Kd [8]: 0.035 µM
AUCUUAGGUGAGAAGGUGGACACAUGAGGAUCACCCAUGUUGAUGGUCUUGUAGCGUUUGCAAGCCAAGGAUAUCAUCUACGGC |  |  | 0.0274 µM | 0.0198 µM | 
AUGAACAACCAGAAGGCAACGUUGGCCCAAGUUUGAGGAUAUGGACGUGGAAGUUCGCACAUGAGGAUCACCCAUGUAGAUCAG | 0.014 µM | 0.0128 µM |  |  | 
AUGAAGCUAAGAGAUACCAGUGACCACAGAUACAUGAGGAUCACCCAUGUCUCAAAUUGUCACCCUUGGCAGCUCACUAUCGAAG |  |  |  |  | apparent Kd [7]: 0.0102 µM; apparent Kd [8]: 0.00926 µM
AUGCACAUCUAGGAUACCAGCACCCUUAUGUCACUAGUUAACAUGAGGAUCACCCAUGUUUGCCCUUGGCAGCCUCAUUGACCAU |  |  |  |  | apparent Kd [5]: 0.0685 µM; apparent Kd [6]: 0.172 µM
AUGUAACAUGAGGAUCACCCAUGUAAGGAUAUGCAACAAAACUCUGAAUCGUAAGUUCGCAGAAGGUACAUUAG | 0.0284 µM | 0.0273 µM |  |  | 
AUGUGCAAUACGGAUACCAGCCCGUGUAGAUACAUGAGGAUCACCCAUGUCAAUGUAAAUGGCCCUUGGCAGCCGUUUGGGAGGC |  |  |  |  | apparent Kd [7]: 0.0157 µM; apparent Kd [8]: 0.0118 µM
AUGUUAAGACAGGAUAUCCAAGCUCUAGCGUCAGGAGAAGGGUCAACAUGAGGAUCACCCAUGUGUAGUCUUCG | 0.00748 µM | 0.0152 µM |  |  | 
AUGUUCCGUUAGAAGGUGUUGAGUGGAGGCUCACAAGGAUAUAACUUCCUCGUCGAUGACAUGAGGAUCACCCAUGUAGCACAA | 0.0503 µM | 0.0381 µM |  |  | 
AUUAGAAUGCGAGGAUAUGGUAAAUUCAUGCAUCCAGAAGGCGCGUCAGUAGAACAUGAGGAUCACCCAUGUGAUUGUUGUGGC | 0.0228 µM | 0.0269 µM |  |  | 
AUUGAACAUGAGGAUCACCCAUGUGCGGGUGGUAUAGGAUAUGCAGGAUCCUAAGAGUAAGCAGAAGGAUACACCG |  |  | 0.445 µM | 0.0334 µM | 
AUUGCCCAAGGAUAUCUAUUUAGAAACAUGAGGAUCACCCAUGUCAUAAUGUUAGGCUCAAGAGAAGGUGGAAGCU | 0.00833 µM | 0.00837 µM |  |  | 
CAAAGUUUUAAGAAGGGAUCGAUUAGAUUCACAUGAGGAUCACCCAUGUAGCCGGGACGGAGAGAUCAGGAUAUUAAAGAUGUC | 0.0558 µM | 0.0319 µM |  |  | 
CAACACGGAGAGAAGGAAGCUGAAACGGUGCACUUAGGAUAUCUUCCGCCAGAAAACAUGAGGAUCACCCAUGUUCAGUUAACG |  |  | 0.00782 µM | 0.00754 µM | 
CAAUCUACCACCGGCCUACUGUACACUCGCCGAGGACCGGUACGGCCGCCACUCGACGUUCGACAUGAGGAUCACCCAUGUGGGU |  |  |  |  | apparent Kd (designed as: OFF switch for tryptophan, no ligand): 0.168 µM; apparent Kd (ligand present: tryptophan, designed as: OFF switch for tryptophan): 0.334 µM
CACACCGAAGGAUAUACUACUGCUAUUUAGAGUGAGGGCGAACAUGAGGAUCACCCAUGUAGAAGGUCGAGAAA | 0.0175 µM | 0.0206 µM |  |  | 
